Reference: PMC12594766 (Nature Communications, 2025)
≈ marks a conversion by molar mass, not a printed value.

Key:
S. aureus BAA39 (MRSA) = assay: MIC against multidrug-resistant strain; assay type: cell-based; details: Staphylococcus aureus
How it was run: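 Broth microdilution in non-cation-adjusted Mueller-Hinton broth. Bacteria were subcultured to OD 0.2–0.3 (about 10^8 CFU/mL) and diluted to give about 10^5 CFU/mL in wells. The test compound stock was in DI water, serially diluted twofold to final 512–1 µg/mL. Plates were incubated at 37 °C for 18–20 h and read at OD600.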

S. aureus USA300 (MRSA) = assay: MIC against multidrug-resistant strain; assay type: cell-based; details: Staphylococcus aureus
How it was run: (§1)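 Broth microdilution in non-cation-adjusted Mueller-Hinton broth. Bacteria were subcultured to OD 0.2–0.3 (about 10^8 CFU/mL), then diluted to about 10^5 CFU/mL final. Test compound stock was in DI water. Twofold dilutions gave 512 to 1 µg/mL final. Plates were incubated 18-20 h at 37 °C and read at OD600.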

S. aureus USA300 (LAC) = assay: MIC against multidrug-resistant strain; assay type: cell-based; details: Staphylococcus aureus
How it was run: as §1

P. aeruginosa PAO1 [1] = assay: Murine lung infection model; assay type: in vivo, balb/c mice; details: 10 mg/kg intranasal at 2, 8, 26 h
How it was run: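 Infection was intranasal with P. aeruginosa PAO1 (10^4 CFU/mL inoculum). PBS, test compound or imipenem was given intranasally at 10 mg/kg at 2, 8 and 26 h post-infection (n = 6). Lungs were homogenised at 38 h for CFU. Survival was followed for up to 7 days.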

P. aeruginosa BAA-2797 [2] = assay: Murine systemic; assay type: in vivo, balb/c mice; details: P. aeruginosa BAA-2797 peritonitis; single dose 10 mg/kg i.p. at 2 h; n = 6
How it was run: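 Female BALB/c mice, 7–8 weeks, were infected i.p. with P. aeruginosa BAA-2797 (10^6 CFU/mL) in PBS containing 5% mucin. At 2 h post-infection they received a single i.p. dose of PBS, test compound (10 mg/kg) or imipenem (10 mg/kg), n = 6. Survival was monitored for up to 7 days.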

P. aeruginosa PAO1 [3] = assay: Resistance frequency determination; assay type: cell-based; details: 10× MIC
K. pneumoniae KPNR [4] = assay: Murine neutropenic thigh infection model; assay type: in vivo, balb/c mice; details: 2 doses of 15 mg/kg s.c. at 2, 6 h, 26 h
How it was run: (§2)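 Infection was intramuscular into the right thigh: P. aeruginosa BAA-2797 at 10^5, K. pneumoniae KPNR at 10^6, or MRSA at 10^5 CFU/mL. PBS, test compound or imipenem was given s.c. at 15 mg/kg at 2 and 6 h (n = 6). Thighs were homogenised at 26 h for CFU.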

[5] = conventional antibiotics, literature values; cited from earlier work
K. pneumoniae KPNR [6] = assay: MIC against multidrug-resistant strain; assay type: cell-based; details: Klebsiella pneumoniae
P. aeruginosa BAA-2797 [7] = assay: Murine neutropenic thigh infection model; assay type: in vivo, balb/c mice; details: 2 doses of 15 mg/kg s.c. at 2, 6 h, 26 h
How it was run: as §2

MRSA = assay: Murine neutropenic thigh infection model; assay type: in vivo, balb/c mice; details: 2 doses of 15 mg/kg s.c. at 2, 6 h, 26 h
How it was run: as §2

O=C(O)c1cn(C2CC2)c2cc(N3CCNCC3)c(F)cc2c1=O [CIP, ciprofloxacin]
MIC (S. aureus BAA39 (MRSA)): 4 µg/mL (≈ 12.1 µM) | MIC (S. aureus USA300 (MRSA)): < 1 µg/mL | MIC (S. aureus USA300 (LAC)): 8 µg/mL (≈ 24.1 µM)

C[C@@H](O)[C@H]1C(=O)N2C(C(=O)O)=C(SCCN=CN)C[C@H]12 [IMP, imipenem]
MIC (S. aureus BAA39 (MRSA)): < 1 µg/mL | reduction of bacterial burden in lung tissues (P. aeruginosa PAO1 [1]; P. aeruginosa PAO1, 38 h): 4.7 log10 | survival (mice rescued) (P. aeruginosa PAO1 [1]; P. aeruginosa PAO1 lung infection, n = 6): 5 out of 6 | MIC (S. aureus USA300 (MRSA)): < 1 µg/mL | MIC (S. aureus USA300 (LAC)): < 1 µg/mL | survival (mice rescued) (P. aeruginosa BAA-2797 [2]): succumbed to the infection | selection of resistant escape mutants (P. aeruginosa PAO1 [3]): resistant strains developed | CFU reduction in thigh vs PBS (-) (K. pneumoniae KPNR [4]): 1.4 log10 | half-life (T1/2) [5]: 12 min | MIC (K. pneumoniae KPNR [6]): 4 µg/mL (≈ 13.4 µM) | CFU reduction in thigh vs PBS (-) (P. aeruginosa BAA-2797 [7]): 0.1 log10

CN[C@H](CC(C)C)C(=O)N[C@H]1C(=O)N[C@@H](CC(N)=O)C(=O)N[C@H]2C(=O)N[C@H]3C(=O)N[C@H](C(=O)N[C@H](C(=O)O)c4cc(O)cc(O)c4-c4cc3ccc4O)[C@H](O)c3ccc(c(Cl)c3)Oc3cc2cc(c3O[C@@H]2O[C@H](CO)[C@@H](O)[C@H](O)[C@H]2O[C@H]2C[C@](C)(N)[C@H](O)[C@H](C)O2)Oc2ccc(cc2Cl)[C@H]1O [VAN, vancomycin]
MIC (S. aureus BAA39 (MRSA)): 1 µg/mL (≈ 0.69 µM) | MIC (S. aureus USA300 (MRSA)): < 1 µg/mL | MIC (S. aureus USA300 (LAC)): < 1 µg/mL | CFU reduction in thigh vs PBS (-) (MRSA): 2.3 log10

C[C@@H](O)[C@H]1C(=O)N2C(C(=O)O)=C(S[C@@H]3CN[C@H](C(=O)N(C)C)C3)[C@H](C)[C@H]12 [meropenem]
half-life (T1/2) [5]: 6 min
